What is called IC50 is the concentration that inhibits the measured activity by half.

Where only a bound is given, the exact number is not on record here.

The target of assay [1] is T1, Polyunsaturated fatty acid 5-lipoxygenase (Homo sapiens, UniProt P09917).
T1 sequence (P09917 whole entry): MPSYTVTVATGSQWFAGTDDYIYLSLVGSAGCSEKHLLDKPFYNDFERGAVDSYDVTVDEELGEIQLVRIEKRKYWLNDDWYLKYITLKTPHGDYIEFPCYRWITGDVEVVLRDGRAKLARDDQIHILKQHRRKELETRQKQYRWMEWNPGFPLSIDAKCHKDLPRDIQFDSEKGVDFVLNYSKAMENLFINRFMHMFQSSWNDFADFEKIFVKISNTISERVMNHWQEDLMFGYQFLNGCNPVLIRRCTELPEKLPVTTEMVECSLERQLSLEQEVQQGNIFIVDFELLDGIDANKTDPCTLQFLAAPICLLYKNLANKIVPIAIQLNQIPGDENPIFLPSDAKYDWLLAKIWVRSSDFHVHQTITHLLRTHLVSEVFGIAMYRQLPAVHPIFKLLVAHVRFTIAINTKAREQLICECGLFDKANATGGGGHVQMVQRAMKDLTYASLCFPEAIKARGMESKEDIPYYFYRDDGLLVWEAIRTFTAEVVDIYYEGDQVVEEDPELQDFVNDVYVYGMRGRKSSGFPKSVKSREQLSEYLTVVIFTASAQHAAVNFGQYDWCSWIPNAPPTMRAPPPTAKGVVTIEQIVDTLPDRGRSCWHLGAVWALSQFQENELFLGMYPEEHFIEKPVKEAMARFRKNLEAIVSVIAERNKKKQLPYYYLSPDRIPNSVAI
As to the kind of experiment: Inhibition of human recombinant 5-LOX expressed in Escherichia coli BL21 incubated for 10 mins in presence of arachidonic acid by RP-HPLC based cell-free assay. The procedure, abridged:
(§1)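 Recombinant human 5-LO, semi-purified from a 40,000 × g lysate supernatant on ATP-agarose, diluted in ice-cold PBS with 1 mM EDTA and 1 mM ATP. Preincubated 10 min at 4 °C with compound or 0.1% DMSO, warmed 30 s at 37 °C, then started with 2 mM CaCl₂ plus 20 µM AA. Reaction 10 min at 37 °C, stopped with cold methanol, products by RP-HPLC. IC₅₀ from 4–5 concentrations.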

Assay [2] concerns the target T2, Polyunsaturated fatty acid 5-lipoxygenase (Homo sapiens) (UniProt P09917).
T2 sequence (whole entry): T1 sequence (P09917 whole entry)
As to the kind of experiment: Inhibition of human recombinant 5-LOX expressed in Escherichia coli BL21 assessed as remaining activity at 10 uM incubated for 10 mins in presence of arachidonic acid by RP-HPLC based cell-free assay. In a few lines:
as §1

In assay [3] the target is T3, Polyunsaturated fatty acid lipoxygenase ALOX15 (Homo sapiens) (UniProt P16050).
T3 sequence (whole entry): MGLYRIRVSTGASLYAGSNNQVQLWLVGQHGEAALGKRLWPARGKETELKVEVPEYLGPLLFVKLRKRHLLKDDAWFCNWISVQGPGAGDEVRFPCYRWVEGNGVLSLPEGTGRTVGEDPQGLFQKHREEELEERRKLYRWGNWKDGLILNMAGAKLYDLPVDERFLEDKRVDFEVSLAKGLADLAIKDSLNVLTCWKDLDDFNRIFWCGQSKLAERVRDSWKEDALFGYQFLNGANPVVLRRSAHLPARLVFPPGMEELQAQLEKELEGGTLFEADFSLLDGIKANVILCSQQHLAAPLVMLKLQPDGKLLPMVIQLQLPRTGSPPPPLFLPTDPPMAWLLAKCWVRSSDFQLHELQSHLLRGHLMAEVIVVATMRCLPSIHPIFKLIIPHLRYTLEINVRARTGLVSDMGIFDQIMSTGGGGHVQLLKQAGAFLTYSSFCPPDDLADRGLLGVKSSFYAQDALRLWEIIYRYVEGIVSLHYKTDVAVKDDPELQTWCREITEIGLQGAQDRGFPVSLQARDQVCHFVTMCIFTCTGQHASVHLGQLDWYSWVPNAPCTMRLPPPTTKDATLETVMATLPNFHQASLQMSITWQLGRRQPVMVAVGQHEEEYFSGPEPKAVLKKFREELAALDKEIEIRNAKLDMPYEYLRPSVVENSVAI
In words: Inhibition of 15-LOX-1 in human blood PMNL assessed as remaining activity by measuring 15-HETE synthesis at 10 uM. The procedure, abridged:
(§2)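 PMNL isolated from heparinized blood of fasted healthy donors by dextran sedimentation and Nycoprep centrifugation, with hypotonic lysis of erythrocytes. Cells at 5 × 10⁶ in 1 ml PBS pH 7.4 with 1 mg/ml glucose and 1 mM CaCl₂, preincubated 15 min at 37 °C with compound or 0.1% DMSO vehicle, then stimulated 10 min at 37 °C. 12-HETE or 15-HETE formation measured.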

For assay [4], the target named is T2, Polyunsaturated fatty acid 5-lipoxygenase (Homo sapiens). As to the kind of experiment: Inhibition of 5-LOX in A23187-stimulated human blood PMNL assessed as remaining activity by measuring lipoxygenase products formation at 10 uM pre-incubated for 15 mins followed by stimulation with A23187 for 10 mins by RP-HPLC based cell based assay. The procedure, abridged:
(§3)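 Human PMNL (5 × 10⁶ in 1 ml PBS pH 7.4, 1 mg/ml glucose, 1 mM CaCl₂), preincubated 15 min at 37 °C with compound or 0.1% DMSO, then stimulated 10 min at 37 °C with A23187, with or without AA. 5-LO products measured. Values are mean ± S.E. of 3–4 independent experiments. IC₅₀ read graphically from 4–5 concentrations.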

Assay [5] deals with T1, Polyunsaturated fatty acid 5-lipoxygenase. In words: Inhibition of 5-LOX in A23187-stimulated human blood PMNL assessed as reduction in lipoxygenase products formation pre-incubated for 15 mins followed by stimulation with A23187 for 10 mins by RP-HPLC based cell based assay. In a few lines:
as §3

Assay [6] shares this target. As to the kind of experiment: Inhibition of 5-LOX in A23187-stimulated human blood PMNL assessed as reduction in lipoxygenase products formation in presence of arachidonic acid pre-incubated for 15 mins followed by stimulation with A23187 for 10 mins by RP-HPLC based cell based assay. In a few lines: as §3
Assay [7] deals with T4, Polyunsaturated fatty acid lipoxygenase ALOX12 (Homo sapiens) (UniProt P18054).
T4 sequence (whole entry): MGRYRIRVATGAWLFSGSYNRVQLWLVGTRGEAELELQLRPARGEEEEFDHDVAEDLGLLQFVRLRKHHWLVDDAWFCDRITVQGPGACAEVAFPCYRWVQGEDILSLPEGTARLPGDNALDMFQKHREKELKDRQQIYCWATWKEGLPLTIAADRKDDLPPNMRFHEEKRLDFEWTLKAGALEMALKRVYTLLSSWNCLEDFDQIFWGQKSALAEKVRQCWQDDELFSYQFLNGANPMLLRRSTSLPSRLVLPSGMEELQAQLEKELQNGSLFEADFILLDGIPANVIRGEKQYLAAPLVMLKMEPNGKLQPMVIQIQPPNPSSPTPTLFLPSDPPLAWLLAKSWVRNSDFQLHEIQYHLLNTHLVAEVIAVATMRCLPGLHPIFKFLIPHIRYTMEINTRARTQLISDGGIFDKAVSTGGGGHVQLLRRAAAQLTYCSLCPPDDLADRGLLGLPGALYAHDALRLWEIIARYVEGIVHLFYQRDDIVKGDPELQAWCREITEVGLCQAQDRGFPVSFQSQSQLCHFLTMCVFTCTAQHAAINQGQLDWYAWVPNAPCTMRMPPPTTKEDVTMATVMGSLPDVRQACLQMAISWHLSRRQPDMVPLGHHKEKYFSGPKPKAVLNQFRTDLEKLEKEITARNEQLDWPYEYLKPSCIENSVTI
In words: Inhibition of 12-LOX in human blood PMNL assessed as remaining activity by measuring 12-HETE synthesis at 10 uM. In a few lines:
as §2

For assay [8], the target named is T2, Polyunsaturated fatty acid 5-lipoxygenase (Homo sapiens). In words: Inhibition of 5-LOX in A23187-stimulated human blood PMNL assessed as remaining activity by measuring lipoxygenase products formation at 10 uM in presence of arachidonic acid pre-incubated for 15 mins followed by stimulation with A23187 for 10 mins by RP-HPLC based cell based assay. The procedure, abridged:
as §3

The species entered for assay [9] is Homo sapiens. As to the kind of experiment: Selectivity index, ratio of inhibition for […] in human blood PMNL to IC50 for 5-LOX in human blood PMNL.
The species named for assay [10] is Homo sapiens. As to the kind of experiment: Selectivity index, ratio of inhibition for 12-LOX in human blood PMNL to IC50 for 5-LOX in human blood PMNL.
Assay [11] has as its target T2, Polyunsaturated fatty acid 5-lipoxygenase (Homo sapiens). As to the kind of experiment: Potency index, ratio of IC50 for human 5-LOX by intact cell based assay to IC50 for human 5-LOX by cell free assay.
The target of assay [12] is T1, Polyunsaturated fatty acid 5-lipoxygenase. In words: Inhibition of human 5-LOX by intact cell based assay.
For assay [13] the target is unchanged. In words: Inhibition of human 5-LOX by cell free assay.

For the molecule `CCCCCCC1=C(O)C(=O)C=C(OC)C1=O`, the half-inhibitory concentration (IC50) in [1], in assay [5] and in assay [6] was over 10 µM in each case. Moreover, the Activity in [2] amounted to 71.1%; in assay [3], 65.8%; in assay [4] it was 68.9%; in assay [7] it was 44.5%; in assay [8], 64.1%.

Take `CCCCCCCCCCCCC1=C(OC)C(OC)=CC(=O)C1=O`: the 50% inhibitory concentration (IC50) in assay [1] worked out at 0.13 µM; in assay [5], 0.029 µM; in assay [6], 0.15 µM. For the same molecule, the Selectivity Index in assay [9] and in assay [10] was over 66 each time. The Activity was found to be 133% in [3] and 135% in [7].

As for `CCCCCCCCCCCCCCCCC1=C(O)C(=O)C=C(OC)C1=O`, the results for the IC50 in assay [1], in assay [5] and in [6] were over 10 µM, 1 µM and 1.1 µM, respectively. The Activity in assay [2] is 60.1%; in assay [3], 119%; in [7], 138%.

For `CCCCCCCCCCC1=C(OC)C(OC)=CC(=O)C1=O`, the IC50 in assay [1] is 0.13 µM; in assay [5], 0.04 µM; in assay [6], 0.07 µM. For the same molecule, the Selectivity Index in assay [9] and in [10] was over 66 in each case. In addition, the values for the Activity in assay [3] and in [7] were 148% and 133%, respectively.

Regarding `COC1=CC(=O)C(O)=C(C/C=C(\C)CCC=C(C)C)C1=O`, the IC50 in assay [1] is over 10 µM; in [5] it was 4.1 µM; in assay [6], over 10 µM. Also, the Activity was 73.6% in assay [2], 112% in assay [3], 101% in assay [7] and 65.9% in [8].

`CCCCCCCCCCCC1=C(O)C(=O)C=C(O)C1=O` [EMBELIN]: the IC50 amounted to 0.06 µM in [1]; 0.8 µM in [12]; 0.06 µM in assay [13]; 1.7 µM in assay [5]; 3.5 µM in assay [6]. For the same molecule, the Ratio IC50 in assay [11] was 13. The Activity in assay [3] came to 91.5%; in assay [7], 74.9%.

For the molecule `CCCCCCCCCCCCCC1=C(OC)C(OC)=CC(=O)C1=O`, the IC50 was 0.08 µM in [1], 0.12 µM in assay [5] and 0.05 µM in assay [6]. Further, the Selectivity Index in assay [9] and in assay [10] was over 66 throughout. Besides, the Activity is 137% in assay [3] and 78.5% in assay [7].

Consider `CCCCC1=C(O)C(=O)C=C(OC)C1=O`, for which the IC50 in [1], in assay [5] and in [6] was over 10 µM in each case. The Activity in [2] turned out to be 70.5%; in [3], 112%; in assay [4], 86%; in assay [7] it was 91.2%; in assay [8] it was 95.7%.

Turning to `CCCCCCCCCCCC1=C(OC)C(OC)=CC(=O)C1=O`, the IC50 in [1] was 0.09 µM; in [5] it was 0.06 µM; in [6], 0.1 µM. Further, the Selectivity Index in assay [9] and in [10] was over 66 in each case. Moreover, the Activity in assay [3] stood at 105%; in assay [7], 236%.

In the case of `CCCCC1=C(OC)C(OC)=CC(=O)C1=O`, the values for the IC50 in assay [1], in assay [5] and in assay [6] were over 10 µM, 2.2 µM and 5.1 µM, respectively. Further, the Activity in assay [2] was 82.9%; in assay [3] it was 129%; in assay [7] it was 85.8%.

As to `CCCCCCCCCCCCCCCC1=C(OC)C(OC)=CC(=O)C1=O`, the values for the IC50 in assay [1], in assay [5] and in assay [6] were 0.62 µM, over 10 µM and over 10 µM, respectively. In addition, the Activity stood at 115% in assay [3], 57.6% in assay [4], 88.9% in assay [7] and 66.8% in assay [8].

Consider `CCCCC1=C(O)C(=O)C=C(O)C1=O`, for which the IC50 in [1], in assay [5] and in [6] was over 10 µM throughout. Further, the Activity in assay [2] amounted to 65.4%; in assay [3], 82.3%; in [4], 93.5%; in assay [7], 93.3%; in assay [8] it was 92.8%.

As to `CCCCCCCCCCCCCCCCC1=C(O)C(=O)C=C(O)C1=O`, the IC50 in [1] is 0.19 µM; in assay [5], over 10 µM; in assay [6] it was over 10 µM. The Activity in assay [3] was determined as 105%; in [4] it was 88%; in [7], 117%; in assay [8], 80.5%.

(Values after ChEMBL document CHEMBL3414543, “Novel series of benzoquinones with high potency against 5-lipoxygenase in human polymorphonuclear leukocytes” (Eur J Med Chem, 2015).)
